Data from ChEMBL document CHEMBL4689842, “EUbOPEN Chemogenomics Library wave 1” (2021).
Where “and” joins values, the source holds several entries; their conditions need not be identical. Equal entries are not always repeated.

Test system: HEK-293T
Assay: Multiplex assay against HEK293T;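 as to Population Tubulin-Different-Phenotype (%): share of the cells with healthy nuclei that show this phenotype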
Assay type: toxicity, cell-based
Settings: human
Method in brief: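 Four dyes were applied at seeding to live cells: Hoechst33342, BioTracker Green Microtubule Cytoskeleton Dye, MitoTracker Red and Annexin V Alexa Fluor 680. Imaging after compound addition used a CQ1 microscope at 37°C and 5% CO2. CellPathfinder machine-learning gating then sorted cells into Hoechst high-intensity objects or normal cells, normal cells into healthy, pyknosed or fragmented nuclei, and pyknosed cells into mitotic or apoptotic, with tubulin, mitochondrial-mass and membrane-permeability phenotypes given as per cents of healthy-nucleus cells.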

[1] = 12 h, 1 µM, compound concentration 1 uM, replicate 1
[2] = 12 h, 1 µM, compound concentration 1 uM, replicate 2
[3] = 12 h, 10 µM, compound concentration 10 uM, replicate 1
[4] = 12 h, 10 µM, compound concentration 10 uM, replicate 2
[5] = 24 h, 1 µM, compound concentration 1 uM, replicate 1
[6] = 24 h, 1 µM, compound concentration 1 uM, replicate 2
[7] = 24 h, 10 µM, compound concentration 10 uM, replicate 1
[8] = 24 h, 10 µM, compound concentration 10 uM, replicate 2
[9] = 48 h, 10 µM, compound concentration 10 uM, replicate 1
[10] = 48 h, 10 µM, compound concentration 10 uM, replicate 2

SMILES: COCC(=O)NC/C=C/c1ccc2ncnc(Nc3ccc(Oc4ccc(C)nc4)c(C)c3)c2c1 [CP-724714]
- Population Apoptotic (%) [1]: 22% and 23%
- Population Fragmented Nuclei (%) [1]: 14% and 11%
- Population Healthy Nuclei (%) [1]: 39% and 69%
- Population Hoechst High Intensity Objects (%) [1]: 16% and 10%
- Population Mitotic Cells (%) [1]: 77% and 76%
- Population Normal (%) [1]: 83% and 89%
- Population Pyknosed Nuclei (%) [1]: 46% and 18%
- Total Cell Count [1]: 617 and 674
- Population Apoptotic (%) [2]: 16% and 8%
- Population Healthy Nuclei (%) [2]: 70% and 89%
- Population Hoechst High Intensity Objects (%) [2]: 3% and 2%
- Population Mitotic Cells (%) [2]: 83% and 91%
- Population Normal (%) [2]: 96% and 97%
- Total Cell Count [2]: 843 and 1632
- Population Apoptotic (%) [3]: 66%
- Population Fragmented Nuclei (%) [3]: 19%
- Population Healthy Nuclei (%) [3]: 18%
- Population Hoechst High Intensity Objects (%) [3]: 19%
- Population Membrane Permeable-Phenotype (%) [3]: 2%
- Population Mitochondria Different-Phenotype (%) [3]: 100%
- Population Mitotic Cells (%) [3]: 33%
- Population Normal (%) [3]: 80%
- Population Pyknosed Nuclei (%) [3]: 62%
- Population Tubulin-Different-Phenotype (%) [3]: 100%
- Total Cell Count [3]: 329
- Population Apoptotic (%) [4]: 48%
- Population Fragmented Nuclei (%) [4]: 12%
- Population Healthy Nuclei (%) [4]: 12%
- Population Hoechst High Intensity Objects (%) [4]: 6%
- Population Membrane Permeable-Phenotype (%) [4]: 11%
- Population Mitochondria Different-Phenotype (%) [4]: 96%
- Population Mitotic Cells (%) [4]: 51%
- Population Normal (%) [4]: 93%
- Population Pyknosed Nuclei (%) [4]: 75%
- Population Tubulin-Different-Phenotype (%) [4]: 92%
- Total Cell Count [4]: 230
- Population Apoptotic (%) [5]: 31% and 18%
- Population Fragmented Nuclei (%) [5]: 13% and 9%
- Population Healthy Nuclei (%) [5]: 54% and 81%
- Population Hoechst High Intensity Objects (%) [5]: 12% and 6%
- Population Membrane Permeable-Phenotype (%) [5]: 19%
- Population Mitotic Cells (%) [5]: 68% and 81%
- Population Normal (%) [5]: 87% and 93%
- Total Cell Count [5]: 614 and 832
- Population Apoptotic (%) [6]: 14% and 5%
- Population Healthy Nuclei (%) [6]: 65% and 76%
- Population Hoechst High Intensity Objects (%) [6]: 4% and 2%
- Population Membrane Permeable-Phenotype (%) [6]: 10% and 9%
- Population Mitotic Cells (%) [6]: 85% and 94%
- Population Normal (%) [6]: 95% and 97%
- Total Cell Count [6]: 1006 and 2815
- Population Apoptotic (%) [7]: 71%
- Population Fragmented Nuclei (%) [7]: 23%
- Population Healthy Nuclei (%) [7]: 17%
- Population Hoechst High Intensity Objects (%) [7]: 19%
- Population Membrane Permeable-Phenotype (%) [7]: 0%
- Population Mitochondria Different-Phenotype (%) [7]: 97%
- Population Mitotic Cells (%) [7]: 28%
- Population Normal (%) [7]: 80%
- Population Pyknosed Nuclei (%) [7]: 58%
- Total Cell Count [7]: 336
- Population Apoptotic (%) [8]: 70%
- Population Fragmented Nuclei (%) [8]: 7%
- Population Healthy Nuclei (%) [8]: 28%
- Population Hoechst High Intensity Objects (%) [8]: 6%
- Population Membrane Permeable-Phenotype (%) [8]: 6%
- Population Mitochondria Different-Phenotype (%) [8]: 98%
- Population Mitotic Cells (%) [8]: 29%
- Population Normal (%) [8]: 93%
- Population Pyknosed Nuclei (%) [8]: 63%
- Population Tubulin-Different-Phenotype (%) [8]: 95%
- Total Cell Count [8]: 245
- Population Apoptotic (%) [9]: 62%
- Population Fragmented Nuclei (%) [9]: 26%
- Population Healthy Nuclei (%) [9]: 10%
- Population Hoechst High Intensity Objects (%) [9]: 22%
- Population Membrane Permeable-Phenotype (%) [9]: 7%
- Population Mitochondria Different-Phenotype (%) [9]: 82%
- Population Mitotic Cells (%) [9]: 37%
- Population Normal (%) [9]: 77%
- Population Pyknosed Nuclei (%) [9]: 62%
- Population Tubulin-Different-Phenotype (%) [9]: 92%
- Total Cell Count [9]: 347
- Population Apoptotic (%) [10]: 66%
- Population Fragmented Nuclei (%) [10]: 8%
- Population Healthy Nuclei (%) [10]: 51%
- Population Hoechst High Intensity Objects (%) [10]: 5%
- Population Mitochondria Different-Phenotype (%) [10]: 90%
- Population Mitotic Cells (%) [10]: 33%
- Population Normal (%) [10]: 94%
- Population Pyknosed Nuclei (%) [10]: 39%
- Population Tubulin-Different-Phenotype (%) [10]: 96%
- Total Cell Count [10]: 291

SMILES: Cn1nc(C(F)(F)F)cc1-c1cnc(N2CCc3cc(S(=O)(=O)Nc4c(F)cc(Cl)cc4F)cc(N4CCCC4=O)c32)nc1 [TP-020]
- Population Apoptotic (%) [1]: 25%
- Population Fragmented Nuclei (%) [1]: 10%
- Population Healthy Nuclei (%) [1]: 71%
- Population Hoechst High Intensity Objects (%) [1]: 10%
- Population Membrane Permeable-Phenotype (%) [1]: 6%
- Population Mitochondria Different-Phenotype (%) [1]: 9%
- Population Mitotic Cells (%) [1]: 74%
- Population Normal (%) [1]: 89%
- Population Pyknosed Nuclei (%) [1]: 18%
- Population Tubulin-Different-Phenotype (%) [1]: 16%
- Total Cell Count [1]: 692
- Population Apoptotic (%) [2]: 16%
- Population Fragmented Nuclei (%) [2]: 5%
- Population Healthy Nuclei (%) [2]: 89%
- Population Hoechst High Intensity Objects (%) [2]: 1%
- Population Membrane Permeable-Phenotype (%) [2]: 9%
- Population Mitochondria Different-Phenotype (%) [2]: 13%
- Population Mitotic Cells (%) [2]: 83%
- Population Normal (%) [2]: 98%
- Population Pyknosed Nuclei (%) [2]: 5%
- Population Tubulin-Different-Phenotype (%) [2]: 37%
- Total Cell Count [2]: 1398
- Population Apoptotic (%) [3]: 17%
- Population Fragmented Nuclei (%) [3]: 14%
- Population Healthy Nuclei (%) [3]: 63%
- Population Hoechst High Intensity Objects (%) [3]: 11%
- Population Membrane Permeable-Phenotype (%) [3]: 2%
- Population Mitochondria Different-Phenotype (%) [3]: 2%
- Population Mitotic Cells (%) [3]: 82%
- Population Normal (%) [3]: 88%
- Population Pyknosed Nuclei (%) [3]: 21%
- Population Tubulin-Different-Phenotype (%) [3]: 3%
- Total Cell Count [3]: 565
- Population Apoptotic (%) [4]: 4%
- Population Fragmented Nuclei (%) [4]: 9%
- Population Healthy Nuclei (%) [4]: 86%
- Population Hoechst High Intensity Objects (%) [4]: 1%
- Population Mitochondria Different-Phenotype (%) [4]: 5%
- Population Mitotic Cells (%) [4]: 95%
- Population Normal (%) [4]: 98%
- Population Pyknosed Nuclei (%) [4]: 4%
- Population Tubulin-Different-Phenotype (%) [4]: 5%
- Total Cell Count [4]: 1658
- Population Apoptotic (%) [5]: 21%
- Population Fragmented Nuclei (%) [5]: 10%
- Population Hoechst High Intensity Objects (%) [5]: 7%
- Population Membrane Permeable-Phenotype (%) [5]: 12%
- Population Mitochondria Different-Phenotype (%) [5]: 8%
- Population Mitotic Cells (%) [5]: 78%
- Population Normal (%) [5]: 92%
- Population Pyknosed Nuclei (%) [5]: 8%
- Population Tubulin-Different-Phenotype (%) [5]: 31%
- Total Cell Count [5]: 805
- Population Apoptotic (%) [6]: 6%
- Population Fragmented Nuclei (%) [6]: 12%
- Population Healthy Nuclei (%) [6]: 81%
- Population Hoechst High Intensity Objects (%) [6]: 1%
- Population Membrane Permeable-Phenotype (%) [6]: 13%
- Population Mitochondria Different-Phenotype (%) [6]: 6%
- Population Mitotic Cells (%) [6]: 93%
- Population Normal (%) [6]: 98%
- Population Pyknosed Nuclei (%) [6]: 5%
- Population Tubulin-Different-Phenotype (%) [6]: 47%
- Total Cell Count [6]: 1839
- Population Apoptotic (%) [7]: 26%
- Population Fragmented Nuclei (%) [7]: 11%
- Population Healthy Nuclei (%) [7]: 77%
- Population Hoechst High Intensity Objects (%) [7]: 5%
- Population Membrane Permeable-Phenotype (%) [7]: 8%
- Population Mitochondria Different-Phenotype (%) [7]: 1%
- Population Mitotic Cells (%) [7]: 73%
- Population Normal (%) [7]: 94%
- Population Pyknosed Nuclei (%) [7]: 10%
- Population Tubulin-Different-Phenotype (%) [7]: 7%
- Total Cell Count [7]: 670
- Population Apoptotic (%) [8]: 3%
- Population Fragmented Nuclei (%) [8]: 26%
- Population Healthy Nuclei (%) [8]: 71%
- Population Hoechst High Intensity Objects (%) [8]: 3%
- Population Membrane Permeable-Phenotype (%) [8]: 5%
- Population Mitochondria Different-Phenotype (%) [8]: 0%
- Population Mitotic Cells (%) [8]: 96%
- Population Normal (%) [8]: 96%
- Population Pyknosed Nuclei (%) [8]: 2%
- Population Tubulin-Different-Phenotype (%) [8]: 5%
- Total Cell Count [8]: 2801
